Values belong to the molecule of their own block, whether it stands above or below them.
Assays:
[1] = target: Calcium/calmodulin-dependent protein kinase type II subunit beta (Homo sapiens) (UniProt Q13554); assay: Inhibition of human recombinant CaMK2b at 500 nM in presence of ATP by radiometric assay relative to control
[2] = target: RAC-alpha serine/threonine-protein kinase (Homo sapiens) (UniProt P31749); assay: Inhibition of human recombinant AKT1 at 500 nM related to control ULK1
[3] = target: Serine/threonine-protein kinase PAK 3 (Homo sapiens) (UniProt O75914); assay: Inhibition of human recombinant PAK3 at 500 nM related to control ULK1
Sequence of Serine/threonine-protein kinase PAK 3 (Homo sapiens) (O75914 whole entry, looked up): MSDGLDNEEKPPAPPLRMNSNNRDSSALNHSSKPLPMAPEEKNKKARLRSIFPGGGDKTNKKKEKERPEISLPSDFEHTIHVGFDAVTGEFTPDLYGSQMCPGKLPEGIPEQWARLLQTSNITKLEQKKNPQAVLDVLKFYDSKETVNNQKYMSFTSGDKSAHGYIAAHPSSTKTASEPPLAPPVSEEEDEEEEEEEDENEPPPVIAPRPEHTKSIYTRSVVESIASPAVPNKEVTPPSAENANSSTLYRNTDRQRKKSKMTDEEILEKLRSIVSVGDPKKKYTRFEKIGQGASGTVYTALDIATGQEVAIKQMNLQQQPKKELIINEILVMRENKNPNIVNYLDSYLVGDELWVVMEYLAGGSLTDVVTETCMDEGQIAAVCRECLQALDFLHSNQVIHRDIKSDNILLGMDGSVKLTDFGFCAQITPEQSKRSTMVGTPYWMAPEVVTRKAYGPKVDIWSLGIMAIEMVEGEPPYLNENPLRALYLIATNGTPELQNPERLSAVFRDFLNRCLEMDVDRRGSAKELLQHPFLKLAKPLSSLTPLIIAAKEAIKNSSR

[4] = target: Epidermal growth factor receptor (Homo sapiens) (UniProt P00533); assay: Inhibition of human recombinant EGFR at 15 nM in presence of ATP by radiometric assay relative to control
Sequence of Epidermal growth factor receptor (Homo sapiens) (P00533 whole entry): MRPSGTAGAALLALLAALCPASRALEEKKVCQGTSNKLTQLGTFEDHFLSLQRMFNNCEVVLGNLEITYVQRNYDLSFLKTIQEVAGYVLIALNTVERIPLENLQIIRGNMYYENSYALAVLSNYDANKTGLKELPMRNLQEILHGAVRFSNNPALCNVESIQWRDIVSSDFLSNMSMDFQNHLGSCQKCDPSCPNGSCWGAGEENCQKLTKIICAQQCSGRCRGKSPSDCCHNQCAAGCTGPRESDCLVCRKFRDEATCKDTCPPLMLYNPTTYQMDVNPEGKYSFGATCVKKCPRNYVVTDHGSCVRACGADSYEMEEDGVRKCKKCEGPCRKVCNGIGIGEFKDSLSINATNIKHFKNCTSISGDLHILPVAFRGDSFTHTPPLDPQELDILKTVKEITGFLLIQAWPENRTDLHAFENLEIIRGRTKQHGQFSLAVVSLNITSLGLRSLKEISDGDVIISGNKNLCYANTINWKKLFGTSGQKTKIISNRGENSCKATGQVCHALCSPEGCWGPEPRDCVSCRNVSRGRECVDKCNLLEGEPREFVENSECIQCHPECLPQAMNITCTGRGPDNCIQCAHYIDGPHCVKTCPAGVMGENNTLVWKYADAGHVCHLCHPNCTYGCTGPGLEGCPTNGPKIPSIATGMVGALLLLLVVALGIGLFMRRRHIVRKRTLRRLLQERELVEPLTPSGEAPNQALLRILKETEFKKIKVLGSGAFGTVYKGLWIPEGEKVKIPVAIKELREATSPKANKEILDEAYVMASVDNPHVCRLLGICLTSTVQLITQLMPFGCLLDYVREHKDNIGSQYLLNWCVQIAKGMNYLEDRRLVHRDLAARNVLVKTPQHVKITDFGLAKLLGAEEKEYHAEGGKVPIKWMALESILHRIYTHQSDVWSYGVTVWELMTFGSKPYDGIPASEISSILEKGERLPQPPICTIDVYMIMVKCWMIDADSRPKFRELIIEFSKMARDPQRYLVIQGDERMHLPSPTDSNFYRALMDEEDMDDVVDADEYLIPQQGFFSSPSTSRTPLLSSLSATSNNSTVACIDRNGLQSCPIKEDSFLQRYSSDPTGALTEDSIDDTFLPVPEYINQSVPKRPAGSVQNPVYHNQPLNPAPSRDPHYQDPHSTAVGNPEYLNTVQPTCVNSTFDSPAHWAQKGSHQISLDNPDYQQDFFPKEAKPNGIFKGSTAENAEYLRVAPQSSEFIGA

[5] = target: T1, Dual specificity mitogen-activated protein kinase kinase 6 (Homo sapiens) (UniProt P52564); assay: Inhibition of human recombinant MAP2K6 at 15 nM in presence of ATP by radiometric assay relative to control
T1 sequence (whole entry): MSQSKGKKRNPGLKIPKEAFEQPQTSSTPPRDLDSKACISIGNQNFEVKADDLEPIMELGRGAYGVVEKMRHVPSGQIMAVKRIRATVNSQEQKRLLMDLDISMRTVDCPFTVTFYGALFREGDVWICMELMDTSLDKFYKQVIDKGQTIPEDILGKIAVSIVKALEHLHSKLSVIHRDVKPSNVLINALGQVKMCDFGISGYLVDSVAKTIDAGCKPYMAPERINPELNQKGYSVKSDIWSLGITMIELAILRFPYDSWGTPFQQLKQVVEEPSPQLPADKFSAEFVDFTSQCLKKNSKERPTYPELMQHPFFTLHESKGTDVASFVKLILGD

[6] = target: cAMP-dependent protein kinase catalytic subunit alpha (Homo sapiens) (UniProt P17612); assay: Inhibition of human recombinant PKACalpha at 15 nM in presence of ATP by radiometric assay relative to control
[7] = target: T2, Serine/threonine-protein kinase NLK (Homo sapiens) (UniProt Q9UBE8); assay: Inhibition of human recombinant NLK at 15 nM related to control ULK1
T2 sequence (whole entry): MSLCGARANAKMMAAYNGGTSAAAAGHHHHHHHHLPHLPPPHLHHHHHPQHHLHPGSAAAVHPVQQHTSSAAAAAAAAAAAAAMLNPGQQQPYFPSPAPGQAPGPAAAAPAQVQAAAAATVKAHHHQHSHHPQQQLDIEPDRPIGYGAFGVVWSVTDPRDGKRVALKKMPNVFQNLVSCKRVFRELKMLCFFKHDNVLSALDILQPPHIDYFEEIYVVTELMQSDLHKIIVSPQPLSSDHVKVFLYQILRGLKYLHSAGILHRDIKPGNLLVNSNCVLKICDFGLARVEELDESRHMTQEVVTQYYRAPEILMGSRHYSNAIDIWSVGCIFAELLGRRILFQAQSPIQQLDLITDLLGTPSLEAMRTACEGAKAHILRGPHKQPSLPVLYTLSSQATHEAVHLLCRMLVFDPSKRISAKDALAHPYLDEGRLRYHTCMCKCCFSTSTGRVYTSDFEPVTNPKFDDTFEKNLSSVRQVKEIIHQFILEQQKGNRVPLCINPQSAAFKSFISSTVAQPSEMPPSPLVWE

[8] = target: T3, Serine/threonine-protein kinase BRSK2 (Homo sapiens) (UniProt Q8IWQ3); assay: Inhibition of human recombinant BRSK2 at 40 nM in presence of ATP by radiometric assay relative to control
T3 sequence (whole entry): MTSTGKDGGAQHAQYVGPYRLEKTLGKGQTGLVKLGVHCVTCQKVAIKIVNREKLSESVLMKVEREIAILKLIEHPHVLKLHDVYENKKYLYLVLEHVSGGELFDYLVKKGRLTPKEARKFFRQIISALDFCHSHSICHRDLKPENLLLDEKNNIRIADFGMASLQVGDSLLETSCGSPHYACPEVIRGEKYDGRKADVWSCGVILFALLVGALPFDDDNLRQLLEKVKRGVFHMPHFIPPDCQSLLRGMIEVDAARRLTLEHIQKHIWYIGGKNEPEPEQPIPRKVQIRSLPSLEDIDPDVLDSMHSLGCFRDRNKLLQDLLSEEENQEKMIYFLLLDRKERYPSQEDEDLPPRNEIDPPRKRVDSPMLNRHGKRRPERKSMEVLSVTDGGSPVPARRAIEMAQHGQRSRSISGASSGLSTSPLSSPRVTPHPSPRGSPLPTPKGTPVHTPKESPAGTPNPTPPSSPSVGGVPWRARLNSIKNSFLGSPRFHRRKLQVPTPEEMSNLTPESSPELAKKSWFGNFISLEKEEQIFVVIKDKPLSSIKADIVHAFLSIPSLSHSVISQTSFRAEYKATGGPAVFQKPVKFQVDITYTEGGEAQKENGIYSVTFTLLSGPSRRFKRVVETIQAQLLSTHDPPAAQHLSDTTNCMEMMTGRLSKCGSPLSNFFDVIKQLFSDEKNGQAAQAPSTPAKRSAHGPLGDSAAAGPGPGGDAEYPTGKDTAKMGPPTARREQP
In short: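 Recombinant human kinase panel (327 kinases) run as radiometric activity assays, each kinase in duplicate at one compound concentration. Activity remaining expressed relative to vehicle control; percent inhibition taken as 100% minus % activity remaining.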

[9] = target: T4, Serine/threonine-protein kinase STK11 (Homo sapiens) (UniProt Q15831); assay: Inhibition of human recombinant LKB1 at 40 nM in presence of ATP by radiometric assay relative to control
T4 sequence (whole entry): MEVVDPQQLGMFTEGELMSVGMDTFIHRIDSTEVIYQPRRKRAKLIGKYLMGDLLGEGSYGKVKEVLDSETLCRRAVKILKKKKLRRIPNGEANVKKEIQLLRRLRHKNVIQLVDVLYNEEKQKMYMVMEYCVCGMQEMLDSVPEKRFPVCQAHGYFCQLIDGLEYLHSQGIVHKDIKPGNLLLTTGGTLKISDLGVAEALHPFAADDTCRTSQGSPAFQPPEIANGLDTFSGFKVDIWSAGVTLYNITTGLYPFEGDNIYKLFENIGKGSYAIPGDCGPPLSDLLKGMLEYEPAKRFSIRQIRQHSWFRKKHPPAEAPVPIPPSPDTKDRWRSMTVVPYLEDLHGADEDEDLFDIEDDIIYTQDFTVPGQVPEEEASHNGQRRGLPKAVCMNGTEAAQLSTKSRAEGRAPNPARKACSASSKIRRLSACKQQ

[10] = target: Cyclin-dependent kinase 12 (Homo sapiens) (UniProt Q9NYV4); assay: Inhibition of human recombinant CRK7 at 40 nM related to control ULK1
Sequence of Cyclin-dependent kinase 12 (Homo sapiens) (Q9NYV4 whole entry, looked up): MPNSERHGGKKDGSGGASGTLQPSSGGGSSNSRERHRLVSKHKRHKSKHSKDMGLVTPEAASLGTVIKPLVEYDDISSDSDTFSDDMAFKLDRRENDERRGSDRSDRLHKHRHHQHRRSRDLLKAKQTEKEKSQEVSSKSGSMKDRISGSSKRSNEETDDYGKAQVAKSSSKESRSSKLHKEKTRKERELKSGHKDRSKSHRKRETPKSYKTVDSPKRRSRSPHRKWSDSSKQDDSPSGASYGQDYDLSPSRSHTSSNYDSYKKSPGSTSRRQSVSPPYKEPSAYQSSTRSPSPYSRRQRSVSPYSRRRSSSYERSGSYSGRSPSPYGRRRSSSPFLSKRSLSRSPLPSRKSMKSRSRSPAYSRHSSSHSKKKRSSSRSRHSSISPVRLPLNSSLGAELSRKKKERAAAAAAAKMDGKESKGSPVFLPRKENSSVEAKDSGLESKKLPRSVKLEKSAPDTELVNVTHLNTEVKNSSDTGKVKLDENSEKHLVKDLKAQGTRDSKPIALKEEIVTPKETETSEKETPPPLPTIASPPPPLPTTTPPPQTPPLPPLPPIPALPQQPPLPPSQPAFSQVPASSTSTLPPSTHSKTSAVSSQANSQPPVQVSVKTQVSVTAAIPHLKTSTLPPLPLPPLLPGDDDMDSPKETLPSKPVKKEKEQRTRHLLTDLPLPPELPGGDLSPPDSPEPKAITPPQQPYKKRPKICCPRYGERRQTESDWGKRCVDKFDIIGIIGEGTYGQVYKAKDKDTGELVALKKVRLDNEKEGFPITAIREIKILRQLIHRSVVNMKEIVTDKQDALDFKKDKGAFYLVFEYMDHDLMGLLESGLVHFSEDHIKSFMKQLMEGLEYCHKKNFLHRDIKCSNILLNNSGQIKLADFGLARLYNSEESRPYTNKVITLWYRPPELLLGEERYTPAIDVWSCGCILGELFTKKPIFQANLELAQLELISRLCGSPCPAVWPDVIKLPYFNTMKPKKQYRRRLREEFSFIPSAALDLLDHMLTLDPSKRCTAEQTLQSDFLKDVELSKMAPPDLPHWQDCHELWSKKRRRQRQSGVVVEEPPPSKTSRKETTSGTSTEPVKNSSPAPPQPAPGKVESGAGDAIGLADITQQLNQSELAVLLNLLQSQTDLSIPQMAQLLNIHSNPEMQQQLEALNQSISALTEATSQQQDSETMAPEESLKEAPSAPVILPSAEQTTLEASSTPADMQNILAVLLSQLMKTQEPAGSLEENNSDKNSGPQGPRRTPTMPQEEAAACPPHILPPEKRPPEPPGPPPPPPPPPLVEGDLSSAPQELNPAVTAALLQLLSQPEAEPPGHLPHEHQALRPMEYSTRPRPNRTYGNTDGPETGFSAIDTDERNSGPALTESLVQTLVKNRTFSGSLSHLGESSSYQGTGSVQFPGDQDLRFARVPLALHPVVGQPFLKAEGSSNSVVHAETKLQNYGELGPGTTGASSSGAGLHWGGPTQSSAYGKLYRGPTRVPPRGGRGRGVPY

[11] = target: Dual specificity mitogen-activated protein kinase kinase 1 (Homo sapiens) (UniProt Q02750); assay: Inhibition of human recombinant MAP2K1 at 40 nM related to control ULK1
Sequence of Dual specificity mitogen-activated protein kinase kinase 1 (Homo sapiens) (Q02750 whole entry): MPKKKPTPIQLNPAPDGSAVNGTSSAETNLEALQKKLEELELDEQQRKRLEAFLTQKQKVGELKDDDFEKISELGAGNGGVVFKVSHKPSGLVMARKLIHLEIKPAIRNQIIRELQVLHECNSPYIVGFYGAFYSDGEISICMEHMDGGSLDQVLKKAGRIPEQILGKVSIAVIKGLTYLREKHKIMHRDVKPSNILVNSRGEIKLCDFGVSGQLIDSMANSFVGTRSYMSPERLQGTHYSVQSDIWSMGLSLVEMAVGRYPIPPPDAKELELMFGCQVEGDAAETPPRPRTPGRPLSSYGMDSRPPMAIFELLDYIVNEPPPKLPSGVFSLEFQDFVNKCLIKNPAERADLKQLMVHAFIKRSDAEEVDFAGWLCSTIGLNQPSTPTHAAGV

[12] = target: Tyrosine-protein kinase Tec (Homo sapiens) (UniProt P42680); assay: Inhibition of human recombinant TEC at 40 nM in presence of ATP by radiometric assay relative to control

Sequence of RAC-alpha serine/threonine-protein kinase (Homo sapiens) (P31749 whole entry): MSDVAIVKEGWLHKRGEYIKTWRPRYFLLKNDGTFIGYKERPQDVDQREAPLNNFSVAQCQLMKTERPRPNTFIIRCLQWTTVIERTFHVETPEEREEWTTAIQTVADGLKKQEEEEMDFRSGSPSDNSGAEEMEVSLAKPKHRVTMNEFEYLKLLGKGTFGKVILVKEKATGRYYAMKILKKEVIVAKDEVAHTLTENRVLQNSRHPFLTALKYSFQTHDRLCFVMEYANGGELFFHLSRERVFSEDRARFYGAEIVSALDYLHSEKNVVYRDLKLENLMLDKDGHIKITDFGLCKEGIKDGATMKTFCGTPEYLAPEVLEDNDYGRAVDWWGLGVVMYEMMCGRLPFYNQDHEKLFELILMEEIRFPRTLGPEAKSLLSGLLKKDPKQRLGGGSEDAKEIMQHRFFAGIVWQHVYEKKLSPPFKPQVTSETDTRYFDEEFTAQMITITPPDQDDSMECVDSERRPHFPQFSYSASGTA
Sequence of Calcium/calmodulin-dependent protein kinase type II subunit beta (Homo sapiens) (Q13554 whole entry): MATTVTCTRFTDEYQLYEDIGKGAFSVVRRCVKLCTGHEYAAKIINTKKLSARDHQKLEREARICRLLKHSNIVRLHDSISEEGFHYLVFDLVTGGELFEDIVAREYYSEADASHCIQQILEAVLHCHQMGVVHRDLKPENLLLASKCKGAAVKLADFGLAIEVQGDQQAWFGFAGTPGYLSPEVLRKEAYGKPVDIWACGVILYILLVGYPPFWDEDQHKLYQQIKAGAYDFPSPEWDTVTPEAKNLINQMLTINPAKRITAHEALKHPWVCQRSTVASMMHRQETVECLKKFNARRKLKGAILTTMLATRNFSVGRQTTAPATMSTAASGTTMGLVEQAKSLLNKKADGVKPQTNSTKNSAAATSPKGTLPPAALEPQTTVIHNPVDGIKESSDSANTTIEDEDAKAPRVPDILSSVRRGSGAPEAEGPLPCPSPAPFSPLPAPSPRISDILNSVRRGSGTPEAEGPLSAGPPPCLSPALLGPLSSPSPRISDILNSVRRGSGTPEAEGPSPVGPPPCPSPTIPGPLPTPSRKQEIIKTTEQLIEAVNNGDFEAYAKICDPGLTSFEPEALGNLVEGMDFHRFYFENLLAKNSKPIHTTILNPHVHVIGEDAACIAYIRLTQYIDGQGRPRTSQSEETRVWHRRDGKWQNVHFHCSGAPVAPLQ

inhibition [1]: 0%
fold change (FC) [2]: 0
fold change (FC) [3]: 0.12
Compound: CNC(=O)c1ccccc1Oc1nc(Nc2cc(OC)c(OC)c(OC)c2)ncc1Br

inhibition [4]: 3%
inhibition [5]: 5%
inhibition [6]: 0%
fold change (FC) [7]: 0.1
Compound: CC(C)[C@H](NC(=O)c1cc(-c2cnn3cc(-c4ccc(OCCN5CCCCC5)cc4)cnc23)cs1)C(F)(F)F

inhibition [8]: 0%
inhibition [9]: 13%
fold change (FC) [10]: 0.1
fold change (FC) [11]: 0
inhibition [12]: 0%
Compound: O=C(N[C@@H](C1CC1)C(F)(F)F)c1cc(-c2cnn3cc(-c4ccc(F)cc4)cnc23)cs1

From ChEMBL document CHEMBL5653631, “A Potent and Selective ULK1 Inhibitor Suppresses Autophagy and Sensitizes Cancer Cells to Nutrient Stress” (iScience, 2018)
